Assay results published in ChEMBL document CHEMBL1139460 (J Med Chem, 2005).
Calls of active or inactive are those of the source. No cut-off for these calls is given here.

How the values were obtained:
[1] = biological target: T1, GABA-A receptor; alpha-2/beta-3/gamma-2 (Homo sapiens) (UniProt P18507+P28472+P47869); test: Efficacy at human recombinant GABAA alpha-2-beta-3-gamma-2 receptor expressed in Xenopus laevis oocytes by two electrode voltage clamp method relative to GABA; assay type: cell-based; conditions: Oocyte
Summary of the method: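 Human α2β3γ2 GABA-A receptors were transiently expressed in Xenopus oocytes and recorded by two-electrode voltage clamp. […] Efficacy is the percent modulation of the submaximal GABA EC20 ion current.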

[2] = Bioavailability in rat; assay type: ADME, organism-based; conditions: in vivo
[3] = Half life in dog; assay type: ADME, organism-based, Canis lupus familiaris; conditions: in vivo
[4] = tested on: Rattus norvegicus; test: Receptor occupancy at GABAA receptor in rat at 30 mg/kg, po; assay type: functional
[5] = tested on: Rattus norvegicus; test: Anxiolytic effect in rat at 3 mg/kg, po by anxiety assay; assay type: functional, organism-based; set-up: dose 3 mg/kg
[6] = tested on: Rattus norvegicus; test: Receptor occupancy at GABAA receptor in rat at 1 mg/kg, po; assay type: functional
[7] = biological target: T2, GABA-A receptor; alpha-2/beta-3/gamma-2 (Homo sapiens, UniProt P18507+P28472+P47869); test: Displacement of [3H]Ro 15-1788 from human recombinant GABAA alpha-2-beta-3-gamma-2 receptor expressed in L(tk-) cells; assay type: cell-based
T2 sequence (P18507 whole entry): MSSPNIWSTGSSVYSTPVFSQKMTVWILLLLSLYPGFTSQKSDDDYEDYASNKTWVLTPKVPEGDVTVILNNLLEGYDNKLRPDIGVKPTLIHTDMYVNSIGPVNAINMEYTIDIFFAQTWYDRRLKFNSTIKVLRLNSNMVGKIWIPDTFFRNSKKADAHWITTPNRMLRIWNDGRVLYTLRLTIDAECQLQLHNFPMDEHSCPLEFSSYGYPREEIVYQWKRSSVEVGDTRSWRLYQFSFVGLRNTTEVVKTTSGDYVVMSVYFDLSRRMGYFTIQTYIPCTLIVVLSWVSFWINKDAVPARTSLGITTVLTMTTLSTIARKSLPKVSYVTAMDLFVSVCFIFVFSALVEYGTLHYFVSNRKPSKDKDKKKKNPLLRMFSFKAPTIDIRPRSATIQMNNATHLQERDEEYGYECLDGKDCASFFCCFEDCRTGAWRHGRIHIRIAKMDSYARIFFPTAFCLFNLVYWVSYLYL
T2 sequence (P28472 whole entry): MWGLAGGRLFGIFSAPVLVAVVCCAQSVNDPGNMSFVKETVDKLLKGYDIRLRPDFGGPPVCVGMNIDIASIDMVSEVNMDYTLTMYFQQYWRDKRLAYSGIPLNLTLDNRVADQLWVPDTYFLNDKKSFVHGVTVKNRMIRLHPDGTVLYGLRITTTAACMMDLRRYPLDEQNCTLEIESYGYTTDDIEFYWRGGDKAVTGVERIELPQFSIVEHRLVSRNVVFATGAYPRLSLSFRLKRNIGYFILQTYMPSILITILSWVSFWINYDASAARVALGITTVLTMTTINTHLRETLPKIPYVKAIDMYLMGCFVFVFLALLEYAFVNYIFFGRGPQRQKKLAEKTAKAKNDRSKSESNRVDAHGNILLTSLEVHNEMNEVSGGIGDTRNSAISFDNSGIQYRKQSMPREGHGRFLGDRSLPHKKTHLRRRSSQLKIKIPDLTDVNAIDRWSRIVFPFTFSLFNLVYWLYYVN
T2 sequence (P47869 whole entry): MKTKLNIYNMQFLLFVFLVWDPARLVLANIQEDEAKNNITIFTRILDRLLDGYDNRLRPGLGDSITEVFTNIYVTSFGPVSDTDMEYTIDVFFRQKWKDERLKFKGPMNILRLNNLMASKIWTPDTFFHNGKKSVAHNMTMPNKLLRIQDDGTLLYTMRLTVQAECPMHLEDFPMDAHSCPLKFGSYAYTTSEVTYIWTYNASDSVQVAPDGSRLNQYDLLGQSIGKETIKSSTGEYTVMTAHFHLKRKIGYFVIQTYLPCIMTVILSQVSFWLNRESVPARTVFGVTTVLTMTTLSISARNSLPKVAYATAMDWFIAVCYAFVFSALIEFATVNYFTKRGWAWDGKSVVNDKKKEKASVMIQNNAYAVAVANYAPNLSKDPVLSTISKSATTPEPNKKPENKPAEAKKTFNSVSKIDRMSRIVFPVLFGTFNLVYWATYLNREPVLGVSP

[8] = biological target: T3, GABA-A receptor; alpha-3/beta-3/gamma-2 (Homo sapiens, UniProt P18507+P28472+P34903); test: Displacement of [3H]Ro 15-1788 from human recombinant GABAA alpha-3-beta-3-gamma-2 receptor expressed in L(tk-) cells; assay type: cell-based
T3 sequence (P18507 whole entry): T2 sequence (P18507 whole entry)
T3 sequence (P28472 whole entry): T2 sequence (P28472 whole entry)
T3 sequence (P34903 whole entry): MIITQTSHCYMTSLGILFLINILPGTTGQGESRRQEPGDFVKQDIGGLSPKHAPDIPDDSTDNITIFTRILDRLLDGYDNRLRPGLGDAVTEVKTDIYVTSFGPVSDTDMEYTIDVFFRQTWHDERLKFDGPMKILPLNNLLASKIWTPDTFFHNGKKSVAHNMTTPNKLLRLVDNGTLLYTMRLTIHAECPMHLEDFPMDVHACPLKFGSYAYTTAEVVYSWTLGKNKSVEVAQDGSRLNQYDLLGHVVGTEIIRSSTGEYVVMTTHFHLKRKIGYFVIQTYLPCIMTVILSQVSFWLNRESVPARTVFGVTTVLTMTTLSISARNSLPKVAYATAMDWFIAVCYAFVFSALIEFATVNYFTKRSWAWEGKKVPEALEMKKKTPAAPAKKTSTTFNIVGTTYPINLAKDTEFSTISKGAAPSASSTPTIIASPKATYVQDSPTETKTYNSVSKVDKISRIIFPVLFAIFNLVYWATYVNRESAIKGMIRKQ

[9] = Half life in rat; assay type: ADME, organism-based; conditions: in vivo
[10] = tested on: Rattus norvegicus; test: Sedative effect in orally dosed rat at by chain-pulling assay; assay type: functional, organism-based
[11] = tested on: Mus musculus; test: Receptor occupancy in vivo by displacement of [3H]Ro 15-1788 binding from GABAA receptor in orally dosed Swiss Webster mouse; assay type: functional; conditions: po, read-out: ID50 (the source's name)
[12] = tested on: Rattus norvegicus; test: Receptor occupancy at GABAA receptor in rat at 3 mg/kg, po; assay type: functional
[13] = Bioavailability in dog; assay type: ADME, organism-based, Canis lupus familiaris; conditions: in vivo
[14] = biological target: T4, GABA-A receptor; alpha-1/beta-3/gamma-2 (Homo sapiens, UniProt P14867+P18507+P28472); test: Displacement of [3H]Ro 15-1788 from human recombinant GABAA alpha-1-beta-3-gamma-2 receptor expressed in L(tk-) cells; assay type: cell-based
T4 sequence (P14867 whole entry): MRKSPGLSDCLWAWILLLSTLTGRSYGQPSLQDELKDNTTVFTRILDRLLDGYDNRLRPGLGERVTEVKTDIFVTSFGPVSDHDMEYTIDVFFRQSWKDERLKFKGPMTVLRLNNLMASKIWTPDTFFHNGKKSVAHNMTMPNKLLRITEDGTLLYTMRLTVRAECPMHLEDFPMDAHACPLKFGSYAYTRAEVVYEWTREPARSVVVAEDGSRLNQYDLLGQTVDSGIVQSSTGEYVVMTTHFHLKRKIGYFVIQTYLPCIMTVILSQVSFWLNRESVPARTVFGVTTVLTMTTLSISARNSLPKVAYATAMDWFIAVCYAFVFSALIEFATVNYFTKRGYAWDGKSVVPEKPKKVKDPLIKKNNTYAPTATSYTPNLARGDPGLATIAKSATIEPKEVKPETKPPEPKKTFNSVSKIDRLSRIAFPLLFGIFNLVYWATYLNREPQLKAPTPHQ
T4 sequence (P18507 whole entry): T2 sequence (P18507 whole entry)
T4 sequence (P28472 whole entry): T2 sequence (P28472 whole entry)

[15] = tested on: Rattus norvegicus; test: Anxiolytic effect in rat at 1 mg/kg, po by anxiolytic assay; assay type: functional, organism-based; set-up: dose 1 mg/kg
[16] = biological target: T5, GABA-A receptor; alpha-1/beta-3/gamma-2 (Homo sapiens) (UniProt P14867+P18507+P28472); test: Efficacy at human recombinant GABAA alpha-1-beta-3-gamma-2 receptor expressed in Xenopus laevis oocytes by two electrode voltage clamp method relative to GABA; assay type: cell-based; conditions: Oocyte
[17] = biological target: T6, GABA-A receptor; alpha-3/beta-3/gamma-2 (Homo sapiens) (UniProt P18507+P28472+P34903); test: Efficacy at human recombinant GABAA alpha-3-beta-3-gamma-2 receptor expressed in Xenopus laevis oocytes by two electrode voltage clamp method relative to GABA; assay type: cell-based; conditions: Oocyte
[18] = biological target: T5, GABA-A receptor; alpha-1/beta-3/gamma-2 (Homo sapiens); test: Efficacy at human recombinant GABAA alpha-1-beta-3-gamma-2 receptor expressed in L(tk-) cells by two electrode voltage clamp method relative to GABA; assay type: cell-based
Summary of the method: (§1)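 Receptors stably expressed in L(tk-) fibroblasts; percent modulation of the submaximal (EC20) GABA response, multiple drug concentrations assessed.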

[19] = biological target: T6, GABA-A receptor; alpha-3/beta-3/gamma-2 (Homo sapiens); test: Efficacy at human recombinant GABAA alpha-3-beta-3-gamma-2 receptor expressed in L(tk-) cells by two electrode voltage clamp method relative to GABA; assay type: cell-based; summary of the method: as §1
[20] = biological target: T1, GABA-A receptor; alpha-2/beta-3/gamma-2 (Homo sapiens); test: Efficacy at human recombinant GABAA alpha-2-beta-3-gamma-2 receptor expressed in L(tk-) cells by two electrode voltage clamp method relative to GABA; assay type: cell-based; summary of the method: as §1

SMILES | Efficacy [1] | Ki [7] | Ki [8] | Ki [14] | Efficacy [16] | Efficacy [17] | Efficacy [18] | Efficacy [19] | also measured
CN1C(=O)CN=C(c2ccccc2)c2cc(Cl)ccc21 | 115% | – | – | – | – | – | – | – | –
CCn1ncnc1COc1nn2c(-c3ccccc3F)nnc2cc1C(C)(C)C [MK-0777] | – | 310 pM | 200 pM | 270 pM | – | – | – | – | bioavailability [2]: 35%; half-life [3]: 1.5 h; Activity [4]: 99%; Activity [5]: Active; Activity [6]: 70%; half-life [9]: 1.4 h; Activity [10]: inactive; ED50 [11]: 0.42 mg/kg; Activity [12]: 88%; bioavailability [13]: 53%; Activity [15]: Active
c1ccc(-c2nnc3c4c(c(OCc5ccccn5)nn23)C2CCC4CC2)cc1 | 23% | – | 12000 pM | – | 51% | 38% | – | – | –
Cn1ncnc1COc1nn2c(-c3ccccc3)nnc2cc1-c1ccccc1 | – | 2600 pM | 1200 pM | 780 pM | 94% | 115% | – | – | –
c1ccc(-c2cc3nnc(-c4ccccc4)n3nc2OCc2ccccn2)cc1 | – | 2900 pM | 1800 pM | 1100 pM | 80% | 77% | – | – | –
Cn1ncnc1COc1nn2c(-c3ccccc3)nnc2cc1C1CCCC1 | – | 730 pM | 340 pM | 380 pM | – | – | 47% | 63% | –
Cn1ncnc1COc1nn2c(-c3ccccc3)nnc2cc1C1CCCCC1 | – | 14000 pM | 4800 pM | 6200 pM | 65% | 109% | – | – | –
Cn1ncnc1COc1nn2c(-c3ccccc3)nnc2cc1C(C)(C)C | – | – | 140 pM | 360 pM | – | – | 0% | 34% | –
Cn1ncnc1COc1nn2c(-c3ccccc3)nnc2cc1C1CCC1 | – | 250 pM | 170 pM | 230 pM | – | – | 27% | 72% | Efficacy [20]: 41%
Cc1ccc(-c2nc3ccc(C)cn3c2CC(=O)N(C)C)cc1 | 123% | – | – | – | 160% | – | – | – | –
